Data published in ChEMBL document CHEMBL4130578, “Synthesis, biological evaluation and structure-activity relationship studies of hederacolchiside E and its derivatives as potential anti-Alzheimer agents” (Eur J Med Chem, 2018).
The source made the active and inactive calls. The calls are words filed in the database; no cut-off is given here.

How the values were obtained:
PC-12 [1] = test: Cytoprotection against H2O2-induced cell injury in rat PC12 cells assessed as increase in cell viability at 1 to 50 uM preincubated for 12 hrs followed by H2O2 addition measured after 12 hrs by MTT assay; type: functional, cell-based
Outline: (§1)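 PC12 cells grown in RPMI-1640 with 15% FBS and penicillin/streptomycin, subcultured every 2 days and cultured 8 days before use. Cells seeded at 1 × 10^4/well, after 12 h pretreated with compound 12 h, then exposed to 200 µM H2O2 for 12 h. MTT added for 4 h, formazan dissolved in DMSO, OD 490 nm read. Viability given as % of untreated control, mean ± SD, n = 3, ANOVA with Dunnett's test.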

PC-12 [2] = test: Cytoprotection against amyloid beta (1 to 42)-induced cell injury in rat PC12 cells assessed as cell viability at 10 uM preincubated for 12 hrs followed by amyloid beta (1 to 42) addition measured after 12 hrs by MTT assay (reference value: 55.3 +/- 1.5%); type: functional; settings: read-out: Activity
PC-12 [3] = test: Cytoprotection against amyloid beta (1 to 42)-induced cell injury in rat PC12 cells assessed as cell viability at 50 uM preincubated for 12 hrs followed by amyloid beta (1 to 42) addition measured after 12 hrs by MTT assay (reference value: 55.3 +/- 1.5%); type: functional; settings: read-out: Activity
PC-12 [4] = test: Cytoprotection against H2O2-induced cell injury in rat PC12 cells assessed as increase in cell viability at 20 uM preincubated for 12 hrs followed by H2O2 addition measured after 12 hrs by MTT assay; type: functional, cell-based; outline: as §1

| SMILES | Activity (PC-12 [1]) | viability at 10 µM (PC-12 [2]) [%] | viability at 50 µM (PC-12 [3]) [%] | Activity (PC-12 [4]) |
| --- | --- | --- | --- | --- |
| C[C@@H]1O[C@@H](O[C@H]2[C@H](O[C@H]3CC[C@]4(C)[C@H]5CC=C6[C@@H]7CC(C)(C)CC[C@]7(C(=O)O[C@@H]7O[C@H](CO)[C@@H](O[C@@H]8O[C@@H](C)[C@H](O)[C@@H](O)[C@H]8O)[C@H](O)[C@H]7O)CC[C@@]6(C)[C@]5(C)CC[C@H]4C3(C)C)OC[C@H](O[C@@H]3O[C@H](CO)[C@@H](O)[C@H](O)[C@H]3O)[C@@H]2O)[C@H](O)[C@H](O)[C@H]1O | Active | 59.3 | 63.3 |  |
| CC1=NN(c2ccccc2)C(=O)C1 |  |  |  | Active |
